Data published in PubChem BioAssay AID821 (SRMLSC, 2007).
Active and inactive are the calls of the source.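 The calls were made as follows: active = compounds whose fitted half-maximal concentration for reducing fibroblast viability is 100 µM or lower; inactive = the rest.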

test system: LL 47 lung fibroblast viability, ATP luminescence; assay: LL 47 lung fibroblast growth inhibition, concentration-response, selectivity test for endothelial growth inhibitor program, cellular, luminescent ATP readout (AID 821)
Outline: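 Test system: human lung fibroblasts, LL 47 line / Amount: 1,150 cells/well / Schedule: 72 h compound treatment at 37 °C after overnight attachment / Technique: CellTiter-Glo luminescence readout of viable cells / Measure: percent viability relative to untreated wells, EC50 via 4-parameter fit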

| SMILES | EC50 |
| --- | --- |
| Cc1ccc(-c2csc3ncnc(Sc4nnc(CN5CCCCCC5=O)o4)c23)cc1 | 5.46 µM |
| CN1CCN(CCCN2c3ccccc3Sc3ccc(C(F)(F)F)cc32)CC1 | 17.9 µM |
| O=C1CSC(=S)N1Cc1cccnc1 | 9.72 µM |
| N=c1n(CCN2CCCCC2)c2ccccc2n1CC(O)c1cccc(Br)c1 (configuration not stated) | 13.3 µM |
| Cn1c(=O)n(C)c2cc(NC(=O)CCl)ccc21 | 10 µM |
| Cc1cc(NC(=O)c2cc(-c3ccncc3)nc3c(C)cccc23)no1 | 9.48 µM |
| CCOC(=O)c1sc2nc(C(C)C)c3c(c2c1N)CC(C)(C)OC3 | 12.4 µM |
| COc1cc(N=c2ssnc2Cl)cc(OC)c1OC | 15.2 µM |
| COc1cc2nc(N3CCN(C(=O)c4ccco4)CC3)nc(N)c2cc1OC | 8.04 µM |
| CN=C1c2cc3cc(OC)ccc3n2CCN1Cc1ccccc1 | 18.1 µM |
| CCOC(=O)C1=C(N)n2c(s/c(=C/c3ccco3)c2=O)=C(C(=O)OC)C1c1ccco1 (configuration not stated) | 9.27 µM |
| CN(C)C(=O)CSc1cccc2cccnc12 | 13.7 µM |
| Cc1ccc(NC(=O)c2cc(NC(=O)c3ccco3)ccc2N2CCCCC2)cc1 | 18 µM |
| O=S(=O)(c1ccc2c(c1)nc(COc1ccc(Cl)cc1)n2CC1CCCO1)N1CCOCC1 (configuration not stated) | 8.4 µM |
| c1ccc(-c2nc3nonc3nc2-c2ccccc2)cc1 | 15.2 µM |
| Cc1cc(C)n(-c2nc3ccccc3c(=O)n2OCC(=O)OCc2ccccc2)n1 | 4 µM |
| N#CC(c1ccccc1)c1ccc2c(C(F)(F)F)cc(C(F)(F)F)nc2n1 (configuration not stated) | 18 µM |
| C=CCOC(=O)C1=C(C)NC(SCC(=O)Nc2ccc(C)c(Cl)c2)=C(C#N)C1c1ccco1 (configuration not stated) | 7.76 µM |
| O=C(CCS(=O)(=O)c1ccccc1)Nc1nc2c(s1)CCCC2 | 14.3 µM |
| Cc1cc(C)c2ccc(N)nc2c1O | 2.82 µM |
| Cc1ccccc1NS(=O)(=O)c1ccc(N2CCCC2=O)cc1 | 16.3 µM |
| COc1cccc(C(=O)c2sc(NC(C)C)nc2N)c1 | 16.1 µM |
| Cc1nc(NC(=O)CSc2nc3cccnc3n2C2CCCCC2)sc1C | 8.49 µM |

| SMILES | EC50 |
| --- | --- |
| Fc1ccc2c(Cl)c(-c3nnc(-c4cccs4)o3)sc2c1 | 11.4 µM |
| COc1ccc(-c2nnc(Nc3nc4c(OC)cccc4s3)o2)cc1 | > 10 µM (inactive) |
| CCC(=O)OCCNc1cc(Sc2nc3ccccc3s2)c2nonc2c1[N+](=O)[O-] | 6.76 µM |
| Cc1oc(-c2ccc(Cl)cc2)nc1CN1CCC(C(=O)N2CCN(Cc3ccccc3)CC2)CC1 | 17.5 µM |
| Cc1ccccc1CS(=O)(=O)c1nnc([C@H](Cc2ccccc2)NC(=O)OC(C)(C)C)o1 | 13.1 µM |
| COC(=O)Nc1ccc(S(=O)(=O)N2c3ccccc3CCC2C)cc1 (configuration not stated) | 12.5 µM |
| Cc1nc(S(=O)(=O)N(C)c2ccccc2)c(C#N)c(C)c1Cl | 18.7 µM |
| CC(=O)Nc1ccc(NC2=Nc3ccccc3N3C2=Nc2c(c(C)nn2-c2ccccc2)C3c2ccccc2)cc1 (configuration not stated) | 12.2 µM |
| CCCCCCc1cc2cc(-c3nnc(-c4ccccc4)o3)c(=O)oc2cc1O | 20.3 µM |
| CC1(C)Cc2ccccc2C(NNC(=O)c2ccccn2)=N1 | 11.5 µM |
| O=C(Oc1c(CN2CCOCC2)cc(Cl)c2cccnc12)c1ccc(F)cc1 | 5.32 µM |
| O=c1c(Cl)c(NCCCO)cnn1-c1nc2ccccc2[nH]1 | 6.3 µM |
| C#CCn1c(=NC(=O)c2ccc(Br)s2)sc2cccc(OC)c21 | 20.1 µM |
| c1ccc(-c2nc(N3CCCCCC3)c3ccccc3n2)nc1 | 1.73 µM |
| O=C(Oc1cccc2cccnc12)c1ccc2c(c1)OCCO2 | 6.78 µM |
| Cc1ccc(C2Oc3ccccc3C3=C2C(c2cccs2)n2ncnc2N3)cc1 (configuration not stated) | 19.1 µM |
| Oc1ccccc1/C=N/Nc1nccnc1Cl | 2.08 µM |
| O=C(Oc1cccc2cccnc12)c1cccs1 | 4.21 µM |
| CCOC(=O)c1ccccc1Nc1cn(C(C)=O)c2ccccc12 | 14.5 µM |
| O=C(Cn1c(=O)n(CCCC(=O)NC2CCCC2)c(=O)c2ccccc21)NCCC1=CCCCC1 | 19.4 µM |
| Cc1ccccc1CS(=O)(=O)c1nnc([C@H](CC(C)C)NC(=O)OC(C)(C)C)o1 | 14.9 µM |
| CC(C)c1nnc(NC(=O)CCS(=O)(=O)c2nc(-c3cccs3)cc(C(F)(F)F)n2)s1 | 12.8 µM |
| Cc1cccc(CS(=O)(=O)c2nnc([C@H](Cc3ccccc3)NC(=O)OC(C)(C)C)o2)c1 | 16.7 µM |

| SMILES | EC50 |
| --- | --- |
| Cc1ccc(-n2c(SCC(=O)Nc3ccc4c(c3)OCO4)nnc2-c2cccs2)cc1 | 17.5 µM |
| CSc1nncc(=O)[nH]1 | 13.1 µM |
| CCCCn1c(=O)c(C(=O)Nc2cnccn2)c(O)c2ccccc21 | 16.1 µM |
| CCc1ccc(-c2nc(CN3CCC(C(=O)N4CCN(c5ccccc5)CC4)CC3)c(C)o2)cc1 | 18.7 µM |
| COCc1cc(=O)[nH]c(Nc2nc(C)c3ccccc3n2)n1 | 20.3 µM |
| Oc1ccccc1-c1nnc(SCCN2CCOCC2)n1Cc1ccccc1 | 1.48 µM |
| COCCCn1[nH]c2c3c(ccc2c1=O)C(=O)c1ccccc1C3=O | 17 µM |
| CCN1CCN(c2cc(C)c3cc(NC(=O)c4ccc(OC)c(OC)c4)ccc3n2)CC1 | 15.2 µM |
| COC(=O)c1ccc2c(=O)n(Cc3ccco3)c(SCC(=O)Nc3ccc(C)c(Cl)c3)nc2c1 | 4.07 µM |
| Cc1cc(NC(=O)CSc2nc3c(sc4ccccc43)c(=O)n2CCCN2CCOCC2)n[nH]1 | > 10 µM (inactive) |
| Cc1ccccc1-c1nc(CN2CCC(C(=O)NCCCN3CC(C)CC(C)C3)CC2)c(C)o1 (configuration not stated) | 10.6 µM |
| O=C1C=C(c2ccc(Cl)cc2)C(=O)N1Nc1ccccc1 | 14.9 µM |
| OCc1ccc(O)c2ncccc12 | 9.4 µM |
| O=C(CN1CCCC1)Nc1ccc(-c2nc3cc(NC(=O)CN4CCCC4)ccc3o2)cc1 | 7.33 µM |
| O=C(/C=C/c1ccc(Cl)cc1)c1cccnc1 | 19.7 µM |
| N=c1c2c(-c3ccccc3)c(-c3ccccc3)n(Cc3ccco3)c2ncn1Cc1ccco1 | 7.06 µM |
| Cc1sc2nc(SCC(=O)C(C)(C)C)n(Cc3ccco3)c(=O)c2c1C | 16.9 µM |
| CCCCOc1ccc(C(=O)C(CN2CCOCC2)c2ccccc2)cc1 (configuration not stated) | 6.5 µM |
| Oc1c(I)cc(Cl)c2cccnc12 | 11.4 µM |
| COC(=O)CCS(=O)(=O)c1nc(-c2ccccc2)cc(C(F)(F)F)n1 | 14.4 µM |
| O=c1[nH]c2cc3c(cc2cc1C(c1nnnn1C1CCCCC1)N1CCSCC1)OCCO3 (configuration not stated) | 19.7 µM |
